Active and inactive are the calls of the source. The rule behind the calls is not given here.
Key:
THP-1 [1] = assay: Antiinflammatory activity in human THP1 cells assessed as inhibition of TNFalpha secretion at 1 uM treated 1 hr before LPS challenge measured after 24 hrs by ELISA; type: functional, cell-based
Outline: (§1)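 THP-1 monocytes (RPMI 1640, 10% FBS, 37 °C, 5% CO2) differentiated to macrophages with PMA; pretreated 1 h with test agent at 1 μM in DMSO (0.1% final); LPS (E. coli 0111:B4) 1 μg/mL added, medium collected after 24 h and stored at −80 °C; secreted cytokine quantified by ELISA; vehicle and non-LPS controls; three independent experiments, mean ± SE.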

THP-1 [2] = assay: Cytotoxicity against human THP1 cells after 24 hrs by WST1 assay; type: cell-based; settings: THP-1, 24 h
Outline: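 THP-1 monocyte suspension (5 × 10^5 cells/mL) exposed to compounds in DMSO, 30 down to 0.37 μM, DMSO 0.1% final; 24 h at 37 °C, 5% CO2; viability by WST-1 reagent; IC50 calculated from viability curves; triplicate, arithmetic mean ± SE.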

[3] = target: Transcription factor p65 (Homo sapiens) (UniProt Q04206); assay: Inhibition of NFkappaB p65 nuclear translocation in LPS-induced human THP1 cells at 1 uM treated 1 hr before LPS challenge measured after 3 hrs using propidium iodide staining by fluorescence microscopic analysis; type: cell-based; settings: THP-1
Outline: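 PMA-differentiated THP-1 macrophages in serum-free RPMI (5 × 10^5 cells/mL) pretreated 1 h at 1 μM, then LPS 1 μg/mL final for 3 h; acetone-fixed, BSA-blocked, rabbit anti-p65 overnight at 4 °C, FITC anti-rabbit IgG 1 h, nuclei counterstained with propidium iodide 0.5 μg/mL; p65/nuclear colocalization viewed by fluorescence microscopy; three independent experiments.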

THP-1 [4] = assay: Antiinflammatory activity in human THP1 cells assessed as inhibition of IL-1beta secretion at 1 uM treated 1 hr before LPS challenge measured after 24 hrs by ELISA; type: functional, cell-based; outline: as §1
A2780 = assay: Cytotoxicity against human A2780 cells; type: cell-based
THP-1 [5] = assay: Ratio of prednisone to compound for antiinflammatory activity in human THP1 cells assessed as inhibition of TNFalpha secretion at 1 uM treated 1 hr before LPS challenge measured after 24 hrs by ELISA; type: functional

Sequence of Transcription factor p65 (Homo sapiens) (Q04206 whole entry): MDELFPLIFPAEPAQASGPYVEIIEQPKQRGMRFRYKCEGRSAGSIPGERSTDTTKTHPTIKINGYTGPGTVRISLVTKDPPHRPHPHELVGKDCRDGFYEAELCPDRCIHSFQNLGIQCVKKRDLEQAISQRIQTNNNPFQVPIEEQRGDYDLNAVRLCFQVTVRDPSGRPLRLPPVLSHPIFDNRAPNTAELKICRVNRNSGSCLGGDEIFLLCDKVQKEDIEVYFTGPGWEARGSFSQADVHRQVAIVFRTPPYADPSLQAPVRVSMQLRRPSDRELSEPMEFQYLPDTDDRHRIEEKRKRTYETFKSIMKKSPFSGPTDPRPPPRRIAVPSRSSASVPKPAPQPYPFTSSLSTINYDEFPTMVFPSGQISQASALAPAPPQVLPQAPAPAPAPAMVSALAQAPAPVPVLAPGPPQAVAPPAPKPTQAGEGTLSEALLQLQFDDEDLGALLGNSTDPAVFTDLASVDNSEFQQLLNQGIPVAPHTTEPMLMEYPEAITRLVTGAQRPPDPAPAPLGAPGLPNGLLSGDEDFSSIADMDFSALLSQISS

inhibition [3]	SMILES	inhibition (THP-1 [1])	IC50 (THP-1 [2]) [µM]	inhibition (THP-1 [4])	IC50 (A2780) [µM]	Ratio (THP-1 [5])
Active	CC1(C)C=Cc2c(O)ccc([C@@H]3CC(=O)c4c(O)cc(O)cc4O3)c2O1	Active	> 10	Active	–	–
–	CC1=C[C@@H]2c3c(O)cc(C=O)cc3OC3(c4ccc(O)c5c4OC(C)(C)C=C5)Oc4cc(O)ccc4[C@@H](C1)[C@H]23 (some centres undefined)	–	4.7	–	–	–
–	CC(C)=CCc1c(O)ccc(C(=O)[C@@H]2[C@@H](c3ccc(O)cc3O)CC(C)=C[C@H]2c2c(O)cc3c(c2O)C(=O)[C@@H]2Oc4cc(O)ccc4[C@]2(CC=C(C)C)O3)c1O	–	4	–	–	–
–	CC(C)=CCc1c(O)ccc([C@@]23Oc4cc(O)ccc4[C@@H]4CC(C)=C[C@@H](c5c(O)cc(-c6cc7ccc(O)cc7o6)cc5O2)[C@H]43)c1O	–	–	–	1.2	–
Active	CC(C)=CCc1c(-c2ccc(O)cc2O)oc2cc3c(c(O)c2c1=O)C=CC(C)(C)O3 [CUDRAFLAVONE B]	Active	> 10	inactive	–	–
–	CC(C)=CCc1c(-c2ccc(O)cc2O)oc2c(CC=C(C)C)c(O)cc(O)c2c1=O [KUWANON C]	Active	1.7	Active	–	–
–	CC(C)=CCC/C(C)=C/Cc1cc(C2CC(=O)c3c(O)cc(O)cc3O2)c(O)cc1O (centres undefined) [KUWANON E]	Active	4	Active	–	–
–	CC(C)=CCc1c(O)cc(-c2cc3ccc(O)cc3o2)cc1O [MORACIN C]	–	3.2	inactive	–	–
Active	CC(C)(O)CCc1c(-c2ccc(O)cc2O)oc2c3c(cc(O)c2c1=O)OC(C)(C)C=C3 [MORUSINOL]	Active	4.3	Active	–	2
Active	C[C@@]12C=C(c3c(O)cc(-c4cc5ccc(O)cc5o4)cc3O)C[C@@H](C1)c1ccc(O)cc1O2 [MULBERROFURAN H]	–	3.2	inactive	–	–
–	COc1c(O)cc2oc(-c3cc(O)cc(O)c3)cc2c1C/C=C(\C)CCC=C(C)C [MULBERROFURAN Y]	–	4.8	Active	–	–
